Data set [1] addresses T1, UDP-glucuronosyltransferase 1A10 (Homo sapiens, UniProt Q9HAW8).
T1 sequence (Q9HAW8 whole entry): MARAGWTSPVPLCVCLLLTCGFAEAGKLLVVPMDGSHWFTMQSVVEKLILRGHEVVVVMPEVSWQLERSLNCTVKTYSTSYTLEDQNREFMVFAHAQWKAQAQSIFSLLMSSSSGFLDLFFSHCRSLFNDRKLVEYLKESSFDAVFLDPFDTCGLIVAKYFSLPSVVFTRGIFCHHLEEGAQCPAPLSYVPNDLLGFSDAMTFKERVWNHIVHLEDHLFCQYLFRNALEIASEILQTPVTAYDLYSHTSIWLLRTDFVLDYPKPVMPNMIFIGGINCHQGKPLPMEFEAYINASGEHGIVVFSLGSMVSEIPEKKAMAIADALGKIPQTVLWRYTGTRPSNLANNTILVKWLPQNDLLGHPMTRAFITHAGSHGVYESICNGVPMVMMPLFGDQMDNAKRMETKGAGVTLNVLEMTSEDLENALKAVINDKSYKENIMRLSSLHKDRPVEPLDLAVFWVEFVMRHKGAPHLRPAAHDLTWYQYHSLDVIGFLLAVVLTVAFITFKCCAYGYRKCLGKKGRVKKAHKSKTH
Nature of the data set: Drug metabolism assessed as human UGT1A10-mediated glucuronidation expressed in baculovirus infected insect sf9 cells incubated for 5 mins prior to UDPGA addition measured after 5 to 30 mins by LC-UV analysis. The format is ADME. An outline of the steps:
(§1)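 Microsomes or Sf-9 Supersomes (5 µg protein in 200 µL 100 mM potassium phosphate pH 7.4) pre-treated with alamethicin on ice 15 min; substrate 10 µM final (2% DMSO), MgCl2 and saccharolactone 10 mM each; 5 min preincubation at 37 °C, then UDPGA to start. Samples taken at 5, 10, 15, 30 min (or 2, 5, 10, 15 min) into ACN with internal standard; LC-UV-ESI-MS/MS.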

Data set [2] is described as follows: Drug metabolism in cynomolgus monkey liver microsomes assessed as glucuronidation incubated for 5 mins prior to UDPGA addition measured after 5 to 30 mins by LC-UV analysis. Format: ADME, Macaca fascicularis. The method, boiled down: as §1
Data set [3] concerns the target T2, UDP-glucuronosyltransferase 1A3 (Homo sapiens, UniProt P35503).
T2 sequence (P35503 whole entry): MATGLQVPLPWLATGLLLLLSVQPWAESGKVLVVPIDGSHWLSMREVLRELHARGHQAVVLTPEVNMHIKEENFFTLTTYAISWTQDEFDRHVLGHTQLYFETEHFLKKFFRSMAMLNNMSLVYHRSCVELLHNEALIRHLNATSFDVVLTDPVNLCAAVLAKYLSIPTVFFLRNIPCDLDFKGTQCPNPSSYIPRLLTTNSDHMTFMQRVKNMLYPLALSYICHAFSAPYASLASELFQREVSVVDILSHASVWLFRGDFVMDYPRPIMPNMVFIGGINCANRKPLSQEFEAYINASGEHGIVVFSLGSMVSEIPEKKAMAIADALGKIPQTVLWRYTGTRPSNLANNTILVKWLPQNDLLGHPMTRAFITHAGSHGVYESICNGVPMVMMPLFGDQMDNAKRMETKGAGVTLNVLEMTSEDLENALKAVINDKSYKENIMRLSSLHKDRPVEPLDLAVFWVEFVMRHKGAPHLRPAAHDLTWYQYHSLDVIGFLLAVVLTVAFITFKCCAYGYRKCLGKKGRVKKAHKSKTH
The data set is described as follows: Drug metabolism assessed as human UGT1A3-mediated glucuronidation expressed in baculovirus infected insect sf9 cells incubated for 5 mins prior to UDPGA addition measured after 5 to 30 mins by LC-UV analysis. The format is ADME. An outline of the steps:
as §1

Data set [4] in a line: Drug metabolism in human intestinal microsomes assessed as glucuronidation incubated for 5 mins prior to UDPGA addition measured after 5 to 30 mins by LC-UV analysis. The format is ADME, Intestine, Microsome. The method, boiled down:
as §1

A short description of data set [5]: Drug metabolism in B6C3F1 mouse liver microsomes assessed as glucuronidation incubated for 5 mins prior to UDPGA addition measured after 5 to 30 mins by LC-UV analysis. The format is ADME. An outline of the steps:
as §1

In data set [6] the target is T3, UDP-glucuronosyltransferase 1A6 (Homo sapiens, UniProt P19224).
T3 sequence (P19224 whole entry): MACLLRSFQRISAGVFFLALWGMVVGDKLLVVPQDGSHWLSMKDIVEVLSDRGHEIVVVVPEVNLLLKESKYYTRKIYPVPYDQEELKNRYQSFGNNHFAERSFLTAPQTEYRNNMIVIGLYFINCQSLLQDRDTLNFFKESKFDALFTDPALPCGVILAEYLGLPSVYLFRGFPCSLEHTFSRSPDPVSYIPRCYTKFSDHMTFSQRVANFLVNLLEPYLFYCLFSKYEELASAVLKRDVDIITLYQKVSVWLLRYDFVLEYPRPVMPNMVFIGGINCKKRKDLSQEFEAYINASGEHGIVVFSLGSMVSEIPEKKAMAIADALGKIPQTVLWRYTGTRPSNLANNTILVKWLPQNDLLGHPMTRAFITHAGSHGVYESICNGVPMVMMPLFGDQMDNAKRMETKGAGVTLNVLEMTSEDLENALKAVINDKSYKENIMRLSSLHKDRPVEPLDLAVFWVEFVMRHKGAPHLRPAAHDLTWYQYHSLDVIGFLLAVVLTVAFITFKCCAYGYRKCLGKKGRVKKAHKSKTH
Nature of the data set: Drug metabolism assessed as human UGT1A6-mediated glucuronidation expressed in baculovirus infected insect sf9 cells incubated for 5 mins prior to UDPGA addition measured after 5 to 30 mins by LC-UV analysis. Format: ADME. The method, boiled down: as §1

In data set [7] the target is T4, UDP-glucuronosyltransferase 1A1 (Homo sapiens, UniProt P22309).
T4 sequence (P22309 whole entry): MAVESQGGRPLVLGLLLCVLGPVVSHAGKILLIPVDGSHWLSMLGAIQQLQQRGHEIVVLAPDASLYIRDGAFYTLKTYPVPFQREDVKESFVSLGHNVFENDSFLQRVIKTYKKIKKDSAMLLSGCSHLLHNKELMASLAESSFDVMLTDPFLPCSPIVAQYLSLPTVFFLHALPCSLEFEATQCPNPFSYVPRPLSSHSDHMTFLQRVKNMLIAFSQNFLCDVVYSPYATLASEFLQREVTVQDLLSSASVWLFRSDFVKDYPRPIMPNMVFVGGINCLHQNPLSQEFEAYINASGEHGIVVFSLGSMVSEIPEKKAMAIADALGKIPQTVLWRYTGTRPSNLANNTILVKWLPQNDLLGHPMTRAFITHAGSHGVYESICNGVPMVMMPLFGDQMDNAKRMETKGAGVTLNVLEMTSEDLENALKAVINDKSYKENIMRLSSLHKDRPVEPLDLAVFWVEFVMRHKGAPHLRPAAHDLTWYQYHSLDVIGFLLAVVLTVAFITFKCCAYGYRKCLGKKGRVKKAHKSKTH
Nature of the data set: Drug metabolism assessed as human UGT1A1-mediated glucuronidation expressed in baculovirus infected insect sf9 cells incubated for 5 mins prior to UDPGA addition measured after 5 to 30 mins by LC-UV analysis. Format: ADME. An outline of the steps: as §1

For the compound `O=C(Nc1ccc(Cl)c(O)c1)Nc1ccc(Cl)c(Cl)c1`, the Drug metabolism result in data set [1] (BLD = below limit of detection) is on record as “BLD”; in data set [2], 9500 pmol/min/mg; in data set [3], 540 pmol/min/mg; in data set [4], 7100 pmol/min/mg; in data set [5], 14700 pmol/min/mg; in data set [6], “metabolite_not_detected”. Also, the Drug metabolism in data set [7] amounted to 520 pmol/min/mg.
As for `O=C(Nc1ccc(Cl)c(Cl)c1)Nc1ccc(Cl)cc1O`, the Drug metabolism is 210 pmol/min/mg in data set [1]; 22800 pmol/min/mg in data set [2]; 390 pmol/min/mg in data set [3]; 5700 pmol/min/mg in data set [4]; 2600 pmol/min/mg in data set [5]; “metabolite_not_detected” in data set [6]. In data set [7], the Drug metabolism was found to be 850 pmol/min/mg.
Consider `O=C(Nc1ccc(Cl)cc1)Nc1cc(Cl)c(Cl)cc1O`, for which the Drug metabolism in data set [1] is listed as 280 pmol/min/mg; in data set [2], 16300 pmol/min/mg; in data set [3] it was 410 pmol/min/mg; in data set [4], 3900 pmol/min/mg; in data set [5], 7900 pmol/min/mg; in data set [6], “metabolite_not_detected”. The Drug metabolism in data set [7] amounted to 820 pmol/min/mg.

Values taken from ChEMBL document CHEMBL3525967, “In vitro glucuronidation of the antibacterial triclocarban and its oxidative metabolites” (Drug Metab Dispos, 2012).
